# Data reported in ChEMBL document CHEMBL1153602, “Photochemical electrocyclisation of 3-vinylindoles to pyrido[2,3-a]-, pyrido[4,3-a]- and thieno[2,3-a]-carbazoles: design, synthesis, DNA binding and antitumor cell cytotoxicity” (2009).
# Calls of active or inactive are those of the source. The rule behind the calls is not given here.
# Legend:
# HT-29 [1] = test: Cell cycle arrest in human HT-29 cells assessed as accumulation at G2/M phase after 24 hrs using PI staining by flow cytometry; assay type: functional, cell-based
# In short: (§1)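 HT-29 cells, 3×10^5 per sample in exponential growth, were exposed to graded drug concentrations for 24 h. Cells were then trypsinised, fixed in 70% ethanol and stained 30 min in the dark with propidium iodide (50 µg/ml) plus RNase (100 µg/ml). DNA content was measured by flow cytometry, quantifying cell-cycle phases and the sub-G1 fraction.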
# HT-29 [2] = test: Growth inhibition of human HT-29 cells by MTS assay; assay type: functional
# In short: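 HT-29 cells, 3×10^3 per well, were seeded 24 h before treatment with compound at 1 nM–100 µM, run as 3 series of duplicate or triplicate points. After 72 h at 37 °C, MTS tetrazolium was added for 2 h and absorbance read at 492 nm. GC50 is the concentration halving cell number versus untreated control wells.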
# Calf thymus DNA [3] = test: Binding affinity to calf thymus DNA assessed as change in melting temperature at a compound to DNA molar ratio of 0.1 by UV-vis spectroscopy; assay type: nucleic-acid assay; conditions: Bos taurus
# In short: (§2)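 UV absorbance of DNA at 260 nm recorded every minute from 20 to 100 °C, ramping 1 °C/min in a thermostated quartz cell. Tm is taken as the midpoint of the hyperchromic transition. ΔTm = Tm(DNA+drug) − Tm(DNA alone). Calf-thymus DNA or poly(dAdT)2 was used at DNA/drug ratios from 0.1 to 1.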
# Calf thymus DNA [4] = test: Binding affinity to calf thymus DNA assessed as change in melting temperature at a compound to DNA molar ratio of 0.25 by UV-vis spectroscopy; assay type: nucleic-acid assay; conditions: Bos taurus; in short: as §2
# Calf thymus DNA [5] = test: Binding affinity to calf thymus DNA assessed as change in melting temperature at a compound to DNA molar ratio of 0.5 by UV-vis spectroscopy; assay type: nucleic-acid assay; conditions: Bos taurus; in short: as §2
# Calf thymus DNA [6] = test: Binding affinity to calf thymus DNA assessed as change in melting temperature at a compound to DNA molar ratio of 1 by UV-vis spectroscopy; assay type: nucleic-acid assay; conditions: Bos taurus; in short: as §2
# Nucleic Acid [7] = test: Binding affinity to poly(dA).poly(dT) duplex DNA assessed as change in thermal melting temperature at compound to DNA ratio of 0.1 by UV-vis spectroscopy; assay type: nucleic-acid assay
# Nucleic Acid [8] = test: Binding affinity to poly(dA).poly(dT) duplex DNA assessed as change in thermal melting temperature at compound to DNA ratio of 0.25 by UV-vis spectroscopy; assay type: nucleic-acid assay
# Nucleic Acid [9] = test: Binding affinity to poly(dA).poly(dT) duplex DNA assessed as change in thermal melting temperature at compound to DNA ratio of 0.5 by UV-vis spectroscopy; assay type: nucleic-acid assay
# Nucleic Acid [10] = test: Binding affinity to poly(dA).poly(dT) duplex DNA assessed as change in thermal melting temperature at compound to DNA ratio of 1 by UV-vis spectroscopy; assay type: nucleic-acid assay
# Calf thymus DNA [11] = test: Binding affinity to calf thymus DNA assessed as positive dichroic signal at phosphate/drug ratio of 1.2 by circular dichroism spectra; assay type: nucleic-acid assay; conditions: Bos taurus
# In short: (§3)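 Circular dichroism of drug at […] in 1 ml of 1 mM sodium cacodylate, pH 7.0, with or without CT-DNA at 10–200 µM. Phosphate/compound ratio ran from 0.4 to 8. The induced CD signal in the ligand absorption region was recorded.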
# Nucleic Acid [12] = test: Binding affinity to pBS 117bp DNA by DnaseI footprinting assay; assay type: nucleic-acid assay
# In short: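 Ligand and fragment were pre-incubated 15 min at 37 °C, then digested with DNase I at 0.001 unit/ml in 20 mM NaCl, 2 mM MgCl2, 2 mM MnCl2, pH 7.3. Products were resolved on a denaturing 8% polyacrylamide/8 M urea gel, with a G-track marker.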
# HT-29 [13] = test: Cell cycle arrest in human HT-29 cells assessed as accumulation at S phase after 24 hrs using PI staining by flow cytometry; assay type: functional, cell-based; in short: as §1
# Calf thymus DNA [14] = test: Binding affinity to calf thymus DNA assessed as quenching constant by fluorescence spectroscopy; assay type: nucleic-acid assay; conditions: Bos taurus
# In short: (§4)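 Drug at a fixed 20 µM in 1 ml BPE buffer in a 10 mm quartz cuvette, titrated with CT-DNA at 10–200 µM base pairs. Excitation was set at each compound's own wavelength (276–319 nm). Constants came from Stern–Volmer plots of F0/F against CT-DNA concentration, with the slope taken as Ksv.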
# Calf thymus DNA [15] = test: Binding affinity to calf thymus DNA assessed as negative dichroic signal at phosphate/drug ratio by circular dichroism spectra; assay type: nucleic-acid assay; conditions: Bos taurus; in short: as §3
# Calf thymus DNA [16] = test: Binding affinity to calf thymus DNA assessed as positive dichroic signal at phosphate/drug ratio by circular dichroism spectra; assay type: nucleic-acid assay; conditions: Bos taurus; in short: as §3
# Calf thymus DNA [17] = test: Binding affinity to calf thymus DNA assessed as positive dichroic signal at phosphate/drug ratio of 4.8 by circular dichroism spectra; assay type: nucleic-acid assay; conditions: Bos taurus; in short: as §3
# Calf thymus DNA [18] = test: Binding affinity to calf thymus DNA assessed as quenching constant up 80 uM by fluorescence spectroscopy; assay type: nucleic-acid assay; conditions: Bos taurus; in short: as §4
GI50 (HT-29 [2]),ΔTm (Calf thymus DNA [3]),ΔTm (Calf thymus DNA [4]),ΔTm (Calf thymus DNA [5]),ΔTm (Calf thymus DNA [6]),ΔTm (Nucleic Acid [7]),ΔTm (Nucleic Acid [8]),ΔTm (Nucleic Acid [9]),ΔTm (Nucleic Acid [10]),Activity (Calf thymus DNA [11]),Activity (Nucleic Acid [12]),KSV (Calf thymus DNA [14]),Activity (Calf thymus DNA [15]),Activity (Calf thymus DNA [16]),Activity (Calf thymus DNA [17]),KSV (Calf thymus DNA [18]),Compound,Activity (HT-29 [1]),Activity (HT-29 [13])
14 µM,1.1 °C,1.5 °C,5.1 °C,7.9 °C,2.8 °C,6.2 °C,13.6 °C,8.8 °C,Active,Active,–,–,–,–,–,CN(C)CCNC(=O)c1cc2c3cccc(Cl)c3[nH]c2c2ncccc12,Active,–
1.08 µM,5.3 °C,7.9 °C,11.2 °C,15.1 °C,11.6 °C,18.9 °C,24.7 °C,29.6 °C,–,Active,6.72 ×10³ /M,Active,Active,–,–,CN(C)CCNC(=O)c1cc2c3cc(Cl)ccc3[nH]c2c2ccncc12,–,Active
4.49 µM,2.6 °C,5 °C,10.4 °C,13.8 °C,9.7 °C,17.6 °C,23.6 °C,29.8 °C,–,Active,–,–,–,Active,–,CN(C)CCCNC(=O)c1cc2c3cccc(Cl)c3[nH]c2c2ncccc12,Active,–
10.8 µM,0 °C,1.5 °C,4.4 °C,5.8 °C,5.9 °C,11.9 °C,16.4 °C,20.9 °C,–,Active,–,–,–,–,2.65 ×10⁴ /M,CN(C)CCCNC(=O)c1cc2c3ccccc3[nH]c2c2sccc12,–,–
